Measured values as given in ChEMBL document CHEMBL1275334, “5-Piperazinyl-3-sulfonylindazoles as potent and selective 5-hydroxytryptamine-6 antagonists” (J Med Chem, 2010).
Calls of active or inactive are those of the source. No cut-off for these calls is given here.

What was measured:
[1] = target: T1, 5-hydroxytryptamine receptor 6 (Homo sapiens, UniProt P50406); assay: Antagonist activity at human cloned 5HT6 receptor expressed in human HeLa cells by cyclase assay; type: functional, cell-based
[2] = target: T1, 5-hydroxytryptamine receptor 6; assay: Displacement of [3H]LSD from human cloned 5HT6 receptor expressed in human HeLa cells; type: cell-based
In short: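 Radioligand displacement of [3H]LSD from cloned human 5-HT6 receptor stably expressed in HeLa cells. All test substances were used as HCl salts. Ki was determined in triplicate.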

[3] = target: T1, 5-hydroxytryptamine receptor 6; assay: Antagonist activity at human cloned 5HT6 receptor expressed in human HeLa cells by cyclase assay relative to control; type: functional, cell-based
[4] = target: T2, 5-hydroxytryptamine receptor 2C (Homo sapiens, UniProt P28335); assay: Displacement of [3H]LSD from human cloned 5HT2C receptor expressed in human HeLa cells; type: cell-based
T2 sequence (P28335 whole entry): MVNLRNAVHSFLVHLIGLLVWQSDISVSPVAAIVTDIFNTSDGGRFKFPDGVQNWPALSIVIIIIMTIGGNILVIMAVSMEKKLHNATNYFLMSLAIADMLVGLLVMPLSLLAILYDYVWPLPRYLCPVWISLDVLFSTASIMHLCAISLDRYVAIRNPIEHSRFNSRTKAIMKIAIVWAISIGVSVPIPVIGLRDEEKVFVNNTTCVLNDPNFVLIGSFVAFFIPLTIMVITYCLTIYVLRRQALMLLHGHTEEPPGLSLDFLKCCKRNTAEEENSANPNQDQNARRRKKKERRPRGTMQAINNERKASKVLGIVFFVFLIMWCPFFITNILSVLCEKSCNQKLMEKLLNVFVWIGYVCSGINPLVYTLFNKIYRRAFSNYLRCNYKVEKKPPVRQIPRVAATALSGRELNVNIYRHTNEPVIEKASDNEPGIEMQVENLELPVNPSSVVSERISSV

[5] = target: T3, 5-hydroxytryptamine receptor 2B (Homo sapiens, UniProt P41595); assay: Displacement of [3H]LSD from human cloned 5HT2B receptor expressed in human HeLa cells; type: cell-based
[6] = target: 5-hydroxytryptamine receptor 1D (Homo sapiens, UniProt P28221); assay: Displacement of [3H]LSD from human cloned 5HT1D receptor expressed in human HeLa cells; type: cell-based
[7] = target: T4, Alpha-2A adrenergic receptor (Homo sapiens, UniProt P08913); assay: Displacement of [3H]LSD from human cloned alpha2A adrenergic receptor expressed in human HeLa cells; type: cell-based
T4 sequence (P08913 whole entry): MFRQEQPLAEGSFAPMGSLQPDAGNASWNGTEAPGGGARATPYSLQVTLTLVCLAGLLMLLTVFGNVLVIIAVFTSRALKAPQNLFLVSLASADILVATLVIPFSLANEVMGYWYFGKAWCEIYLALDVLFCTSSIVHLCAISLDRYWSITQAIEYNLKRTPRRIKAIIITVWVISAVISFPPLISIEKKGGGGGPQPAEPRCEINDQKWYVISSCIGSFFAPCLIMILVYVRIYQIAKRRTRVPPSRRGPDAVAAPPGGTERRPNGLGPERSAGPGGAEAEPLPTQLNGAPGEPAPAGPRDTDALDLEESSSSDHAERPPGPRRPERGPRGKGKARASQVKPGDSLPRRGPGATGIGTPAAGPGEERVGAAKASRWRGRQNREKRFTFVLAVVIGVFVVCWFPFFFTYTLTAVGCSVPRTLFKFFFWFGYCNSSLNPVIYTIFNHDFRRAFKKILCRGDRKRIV

[8] = target: 5-hydroxytryptamine receptor 7 (Homo sapiens, UniProt P34969); assay: Displacement of [3H]LSD from human cloned 5HT7 receptor expressed in human HeLa cells; type: cell-based
[9] = target: T3, 5-hydroxytryptamine receptor 2B; assay: Agonist activity at human recombinant 5HT2B receptor expressed in CHOK1 cells at 0.0001 to 10 uM by FLIPR assay; type: functional, cell-based; details: CHO-K1
[10] = target: T5, 5-hydroxytryptamine receptor 1A (Homo sapiens, UniProt P08908); assay: Displacement of [3H]LSD from human cloned 5HT1A receptor expressed in human HeLa cells; type: cell-based
T5 sequence (P08908 whole entry): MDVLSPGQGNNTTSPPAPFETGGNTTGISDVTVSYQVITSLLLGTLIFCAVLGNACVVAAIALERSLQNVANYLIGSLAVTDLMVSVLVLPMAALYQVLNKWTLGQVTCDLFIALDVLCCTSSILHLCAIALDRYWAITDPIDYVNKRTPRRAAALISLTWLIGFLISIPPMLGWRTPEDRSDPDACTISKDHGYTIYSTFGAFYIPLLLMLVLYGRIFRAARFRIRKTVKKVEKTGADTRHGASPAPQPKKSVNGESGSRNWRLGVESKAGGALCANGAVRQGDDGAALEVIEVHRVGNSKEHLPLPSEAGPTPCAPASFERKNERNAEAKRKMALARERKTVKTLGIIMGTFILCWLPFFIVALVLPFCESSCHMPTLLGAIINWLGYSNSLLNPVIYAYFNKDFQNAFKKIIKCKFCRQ

[11] = target: 5-hydroxytryptamine receptor 1B (Homo sapiens, UniProt P28222); assay: Displacement of [3H]LSD from human cloned 5HT1B receptor expressed in human HeLa cells; type: cell-based
D(2) dopamine receptor = D(2) dopamine receptor (Homo sapiens, UniProt P14416); assay: Displacement of [3H]LSD from human cloned dopamine D2 receptor expressed in human HeLa cells; type: cell-based
Chain of D(2) dopamine receptor (P14416 whole entry): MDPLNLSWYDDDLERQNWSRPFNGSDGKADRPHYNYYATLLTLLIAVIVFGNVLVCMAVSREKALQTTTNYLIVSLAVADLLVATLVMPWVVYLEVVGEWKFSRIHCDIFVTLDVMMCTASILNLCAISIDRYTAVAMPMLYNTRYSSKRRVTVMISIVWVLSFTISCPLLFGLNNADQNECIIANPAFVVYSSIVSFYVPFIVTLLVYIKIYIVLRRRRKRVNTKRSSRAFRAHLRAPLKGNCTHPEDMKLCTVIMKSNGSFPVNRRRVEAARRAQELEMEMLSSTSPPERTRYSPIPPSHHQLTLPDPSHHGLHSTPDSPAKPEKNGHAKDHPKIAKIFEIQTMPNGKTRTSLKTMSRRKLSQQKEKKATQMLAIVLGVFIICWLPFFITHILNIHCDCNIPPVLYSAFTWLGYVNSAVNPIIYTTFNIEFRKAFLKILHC

Chain of 5-hydroxytryptamine receptor 1B (P28222 whole entry): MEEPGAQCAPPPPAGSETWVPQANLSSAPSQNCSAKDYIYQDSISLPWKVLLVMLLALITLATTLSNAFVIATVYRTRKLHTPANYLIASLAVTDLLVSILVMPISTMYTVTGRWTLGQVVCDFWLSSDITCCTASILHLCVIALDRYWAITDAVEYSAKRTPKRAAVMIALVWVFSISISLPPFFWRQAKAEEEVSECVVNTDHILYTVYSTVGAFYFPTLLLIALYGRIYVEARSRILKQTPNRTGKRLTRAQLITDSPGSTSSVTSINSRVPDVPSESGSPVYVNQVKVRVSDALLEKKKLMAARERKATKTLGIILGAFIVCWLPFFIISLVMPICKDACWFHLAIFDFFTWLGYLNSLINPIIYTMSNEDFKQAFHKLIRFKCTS
T1 sequence (P50406 whole entry): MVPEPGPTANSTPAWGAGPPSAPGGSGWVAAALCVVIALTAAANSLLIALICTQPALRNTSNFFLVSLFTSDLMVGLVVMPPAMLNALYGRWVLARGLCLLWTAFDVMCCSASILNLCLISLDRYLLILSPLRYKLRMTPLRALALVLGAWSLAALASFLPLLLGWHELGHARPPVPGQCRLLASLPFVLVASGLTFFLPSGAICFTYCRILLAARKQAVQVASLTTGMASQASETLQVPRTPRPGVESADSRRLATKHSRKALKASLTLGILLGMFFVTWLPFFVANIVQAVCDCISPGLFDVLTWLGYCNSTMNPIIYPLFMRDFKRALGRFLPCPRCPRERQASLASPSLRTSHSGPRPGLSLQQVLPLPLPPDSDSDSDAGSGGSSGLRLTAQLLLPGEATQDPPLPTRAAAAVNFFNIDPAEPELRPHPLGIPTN
Chain of 5-hydroxytryptamine receptor 7 (P34969 whole entry): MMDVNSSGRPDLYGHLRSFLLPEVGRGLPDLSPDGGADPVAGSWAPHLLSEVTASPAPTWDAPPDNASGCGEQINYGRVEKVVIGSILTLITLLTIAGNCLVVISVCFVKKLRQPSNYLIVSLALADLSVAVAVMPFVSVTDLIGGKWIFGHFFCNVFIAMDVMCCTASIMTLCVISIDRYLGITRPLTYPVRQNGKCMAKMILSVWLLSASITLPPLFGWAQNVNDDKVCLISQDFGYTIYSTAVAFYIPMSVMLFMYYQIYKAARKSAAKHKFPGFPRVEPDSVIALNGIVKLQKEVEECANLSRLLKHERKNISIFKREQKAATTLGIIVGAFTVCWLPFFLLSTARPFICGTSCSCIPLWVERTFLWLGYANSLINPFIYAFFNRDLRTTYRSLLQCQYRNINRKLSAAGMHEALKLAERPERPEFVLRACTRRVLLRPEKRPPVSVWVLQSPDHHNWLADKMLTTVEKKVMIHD
Chain of 5-hydroxytryptamine receptor 1D (P28221 whole entry): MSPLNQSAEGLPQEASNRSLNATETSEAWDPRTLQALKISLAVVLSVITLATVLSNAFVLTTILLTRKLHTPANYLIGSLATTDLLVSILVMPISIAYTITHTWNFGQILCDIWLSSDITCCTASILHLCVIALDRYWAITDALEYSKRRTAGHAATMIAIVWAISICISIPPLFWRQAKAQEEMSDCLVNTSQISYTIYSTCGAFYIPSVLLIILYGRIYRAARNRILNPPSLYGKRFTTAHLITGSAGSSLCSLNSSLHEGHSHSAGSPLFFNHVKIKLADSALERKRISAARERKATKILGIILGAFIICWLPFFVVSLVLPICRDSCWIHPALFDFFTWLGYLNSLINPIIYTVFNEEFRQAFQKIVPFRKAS
T3 sequence (P41595 whole entry): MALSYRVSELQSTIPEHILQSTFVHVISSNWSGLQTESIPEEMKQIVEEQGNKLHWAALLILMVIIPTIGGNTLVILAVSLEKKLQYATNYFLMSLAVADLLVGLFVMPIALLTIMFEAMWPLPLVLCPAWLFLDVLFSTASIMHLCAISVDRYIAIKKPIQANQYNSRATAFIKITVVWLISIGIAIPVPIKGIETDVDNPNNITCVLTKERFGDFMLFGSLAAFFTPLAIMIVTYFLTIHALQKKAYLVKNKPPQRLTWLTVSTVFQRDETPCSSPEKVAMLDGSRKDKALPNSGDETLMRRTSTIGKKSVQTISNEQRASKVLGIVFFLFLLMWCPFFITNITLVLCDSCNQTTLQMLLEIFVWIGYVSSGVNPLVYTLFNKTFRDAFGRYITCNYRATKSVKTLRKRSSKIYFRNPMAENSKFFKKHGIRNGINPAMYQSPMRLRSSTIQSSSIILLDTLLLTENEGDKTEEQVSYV

SMILES | IC50 [1] [nM] | Ki [2] [nM] | Imax [3] [%] | further results
CCCn1nc(S(=O)(=O)c2cccc3ccccc23)c2cc(N3CCNCC3)ccc21 | 2.2 |  |  | 
COc1cccc(S(=O)(=O)c2n[nH]c3ccc(N4CCN(C)CC4)cc23)c1 | 57 | 1.1 | 100 | 
O=S(=O)(c1cccc2ccccc12)c1n[nH]c2cc(N3CCNCC3)ccc12 |  | 22 |  | 
CN1CCN(c2ccc3[nH]nc(S(=O)(=O)c4c(Cl)cccc4Cl)c3c2)CC1 | 40 | 2.6 | 100 | 
O=S(=O)(c1ccc(C(F)(F)F)cc1)c1n[nH]c2cc(N3CCNCC3)ccc12 |  | 207 |  | 
CC(C)n1nc(S(=O)(=O)c2cccc3ccccc23)c2cc(N3CCN(C)CC3)ccc21 |  | 1.8 | 98 | 
CC(C)n1nc(S(=O)(=O)c2cccc3ccccc23)c2cc(N3CCNCC3)ccc21 |  | 2.9 | 100 | Ki [4]: 1080 nM; Ki [5]: 96 nM; Ki [6]: > 5 µM; Ki [7]: > 5 µM; Ki [8]: > 5 µM; Activity [9]: inactive; Ki [10]: > 5 µM; Ki [11]: > 5 µM; Ki (D(2) dopamine receptor): 2040 nM
CN1CCN(c2ccc3[nH]nc(S(=O)(=O)c4ccc(F)cc4)c3c2)CC1 | 467 | 5.2 | 98 | 
Cc1ccc(S(=O)(=O)c2n[nH]c3cc(N4CCNCC4)ccc23)cc1 |  | 27 |  | 
Cn1nc(S(=O)(=O)c2ccccc2)c2cc(N3CCNCC3)ccc21 |  | 3.2 | 100 | 
CCn1nc(S(=O)(=O)c2cccc3ccccc23)c2cc(N3CCN(C)CC3)ccc21 |  | 1.7 | 100 | 
COc1ccc(S(=O)(=O)c2n[nH]c3ccc(N4CCN(C)CC4)cc23)cc1 | 544 |  | 100 | 
COc1ccc(S(=O)(=O)c2n[nH]c3cccc(N4CCNCC4)c23)cc1 |  | 88 |  | 
CCCn1nc(S(=O)(=O)c2cccc3ccccc23)c2cc(N3CCN(C)CC3)ccc21 |  | 1.8 | 100 | 
O=S(=O)(c1cccc(F)c1)c1n[nH]c2cc(N3CCNCC3)ccc12 |  | 11 |  | 
COc1ccc(S(=O)(=O)c2n[nH]c3cc(N4CCNCC4)ccc23)cc1 |  | 124 |  | 
Cc1ccc(S(=O)(=O)c2n[nH]c3cccc(N4CCNCC4)c23)cc1 |  | 134 |  | 
O=S(=O)(c1cccc2ccccc12)c1n[nH]c2cccc(N3CCNCC3)c12 |  | 48 |  | 
CN1CCN(c2ccc3[nH]nc(S(=O)(=O)c4ccccc4Cl)c3c2)CC1 | 101 |  | 100 | 

SMILES | IC50 [1] [nM] | Ki [2] [nM] | Imax [3] [%] | further results
CN1CCN(c2ccc3c(c2)c(S(=O)(=O)c2cccc4ccccc24)nn3Cc2ccccc2)CC1 |  |  | 100 | 
CCn1nc(S(=O)(=O)c2cccc3ccccc23)c2cc(N3CCNCC3)ccc21 |  |  | 100 | 
Cn1nc(S(=O)(=O)c2cccc3ccccc23)c2cc(N3CCNCC3)ccc21 |  |  | 99 | Ki [4]: 3650 nM; Ki [5]: 87 nM; Ki [6]: 2.76 µM; Ki [7]: > 5 µM; Ki [8]: > 5 µM; Activity [9]: inactive; Ki [10]: 1.78 µM; Ki [11]: 3.62 µM; Ki (D(2) dopamine receptor): 2240 nM
CN1CCN(c2ccc3[nH]nc(S(=O)(=O)c4ccccc4)c3c2)CC1 | 8.8 | 1.9 | 99 | Ki [4]: 3070 nM; Ki [5]: 978 nM; Ki [6]: > 5 µM; Ki [7]: > 5 µM; Ki [8]: 0.753 µM; Activity [9]: inactive; Ki [10]: > 5 µM; Ki [11]: > 5 µM; Ki (D(2) dopamine receptor): 355 nM
CC(C)Cn1nc(S(=O)(=O)c2cccc3ccccc23)c2cc(N3CCNCC3)ccc21 |  |  | 100 | Ki [4]: 1880 nM; Ki [5]: 281 nM; Ki [6]: > 5 µM; Ki [7]: > 5 µM; Ki [8]: > 5 µM; Activity [9]: inactive; Ki [10]: > 5 µM; Ki [11]: > 5 µM; Ki (D(2) dopamine receptor): 1900 nM
CCn1nc(S(=O)(=O)c2ccccc2)c2cc(N3CCNCC3)ccc21 |  | 2.9 | 100 | 
CN1CCN(c2ccc3[nH]nc(S(=O)(=O)c4ccc(Cl)cc4)c3c2)CC1 | 108 | 8.1 | 100 | 
CN1CCN(c2ccc3[nH]nc(S(=O)(=O)c4cccs4)c3c2)CC1 | 331 | 7.8 | 96 | 
Cc1cccc(S(=O)(=O)c2n[nH]c3ccc(N4CCN(C)CC4)cc23)c1 | 38 | 0.9 | 100 | 
CN1CCN(c2ccc3c(c2)c(S(=O)(=O)c2cccc4ccccc24)nn3C)CC1 |  | 1.7 | 100 | 
CN1CCN(c2ccc3[nH]nc(S(=O)(=O)c4cccc(F)c4)c3c2)CC1 | 132 | 1.7 | 99 | 
O=S(=O)(c1cccc(F)c1)c1n[nH]c2cccc(N3CCNCC3)c12 |  | 134 |  | 
CN1CCN(c2ccc3[nH]nc(S(=O)(=O)c4cccc(Cl)c4)c3c2)CC1 | 62 | 1 | 100 | 
CN1CCN(c2cccc3c(S(=O)(=O)c4cccc5ccccc45)n[nH]c23)CC1 | 17 | 4.6 | 100 | 
CC(C)Cn1nc(S(=O)(=O)c2cccc3ccccc23)c2cc(N3CCN(C)CC3)ccc21 |  | 1.4 | 100 | 
O=S(=O)(c1ccc(Cl)cc1)c1n[nH]c2cccc(N3CCNCC3)c12 |  | 125 |  | 
CN1CCN(c2ccc3[nH]nc(S(=O)(=O)c4ccccc4F)c3c2)CC1 | 54 | 5.5 | 100 | 
Cc1ccc(S(=O)(=O)c2n[nH]c3ccc(N4CCN(C)CC4)cc23)cc1 | 112 | 4.9 | 100 | 
O=S(=O)(c1ccc(Cl)cc1)c1n[nH]c2cc(N3CCNCC3)ccc12 |  | 110 |  | 
